A selection: hits, their analogues and other compounds. The true share with any hit is near 5.4%.
aSyn UTR inh – 5' untranslated region of α-synuclein, MLPCN primary screen; 0.82% of 300,000 active; inhibition, % (tested at 7.5 µM); AID 1813; alpha-synuclein 5'UTR reporter, inhibitor activity; in the data active means inhibition above about 60%; inconclusive means no clear call, values can overlap the other calls;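 further: H4 neuroglioblastoma cells stably carrying SNCA 5'UTR luciferase fusion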
SKKanGAS inh – SKKanGAS growth inhibition | S. pyogenes SKKanGAS, kanamycin growth, BacTiter-Glo, 6 h | inhibition, % at 7.5 µM | 1.3% of 300,000 active;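 active means mean replicate score, as percent of positive control median, at least 50; inconclusive means mean below 50 but one replicate at or above 50; inactive means mean and every replicate below 50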;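 further: strain carries kanamycin resistance gene driven by streptokinase promoter and grows in 40 µg/ml kanamycin; loss of luminescence reflects streptokinase promoter inhibition or plain growth inhibition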
T cruzi inh – T. cruzi replication inhibition; T. cruzi beta-gal in NIH3T3, luminescence, 90 h; inhibition, % (no concentration beside the values); 1.4% of 300,000 active; AID 1885;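 active means mean inhibition across valid replicates above about 55%, limit read from the data; inconclusive means mean below that limit but half or more replicates reach it; inactive means mean below it, under half of replicates reach it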;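 further: signal also drops with host cell toxicity which is not excluded here; higher percent means less beta-gal luminescence so fewer parasites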
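System: NIH/3T3 fibroblasts plus reporter T. cruzi. Medium: DMEM plus 2% FBS. Probe or stimulus: 5000 reporter trypomastigotes per well. Compound: single 50 nL compound addition per well in DMSO. Incubation: co-culture of at least 90 h after 3 h attachment. Detection: GalScreen β-gal luminescence, detergent lysis, 60 min. Evaluation: parasite load inhibition, %.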
CSC inhib – blocks cancer stem cells; cancer stem cell-like cells viability, luminescence; inhibition, % at 7.5 µM; 1.1% of 300,000 active; AID 2717; in the data active means inhibition above about 75%; inconclusive means no clear call, values can overlap the other calls; tested in HMLE shEcad cells
Mdm2-MdmX inh – inhibitors of human Mdm2/MdmX interaction. O15151+Q00987. SaOS-2 split-luciferase Mdm2/MdmX complementation, luminescence. inhibition, % at 8 µM. 3% of 330,000 active. AID 485346;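 active means inhibition of at least 50% at 8 µM in the primary screen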
Target sequence (O15151 whole entry, looked up): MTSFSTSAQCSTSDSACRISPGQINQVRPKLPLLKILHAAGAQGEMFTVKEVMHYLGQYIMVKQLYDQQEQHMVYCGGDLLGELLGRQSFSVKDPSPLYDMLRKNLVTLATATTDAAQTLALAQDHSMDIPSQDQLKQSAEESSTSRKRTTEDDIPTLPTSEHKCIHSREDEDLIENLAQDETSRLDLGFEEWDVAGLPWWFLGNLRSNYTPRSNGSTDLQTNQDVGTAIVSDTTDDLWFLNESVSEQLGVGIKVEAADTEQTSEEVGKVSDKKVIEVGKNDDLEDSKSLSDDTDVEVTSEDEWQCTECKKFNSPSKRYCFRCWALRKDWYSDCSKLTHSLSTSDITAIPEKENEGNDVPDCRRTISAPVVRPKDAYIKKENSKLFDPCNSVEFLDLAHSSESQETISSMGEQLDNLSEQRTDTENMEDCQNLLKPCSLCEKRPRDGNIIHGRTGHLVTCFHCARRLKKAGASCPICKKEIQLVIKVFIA
Target sequence (Q00987 whole entry, looked up): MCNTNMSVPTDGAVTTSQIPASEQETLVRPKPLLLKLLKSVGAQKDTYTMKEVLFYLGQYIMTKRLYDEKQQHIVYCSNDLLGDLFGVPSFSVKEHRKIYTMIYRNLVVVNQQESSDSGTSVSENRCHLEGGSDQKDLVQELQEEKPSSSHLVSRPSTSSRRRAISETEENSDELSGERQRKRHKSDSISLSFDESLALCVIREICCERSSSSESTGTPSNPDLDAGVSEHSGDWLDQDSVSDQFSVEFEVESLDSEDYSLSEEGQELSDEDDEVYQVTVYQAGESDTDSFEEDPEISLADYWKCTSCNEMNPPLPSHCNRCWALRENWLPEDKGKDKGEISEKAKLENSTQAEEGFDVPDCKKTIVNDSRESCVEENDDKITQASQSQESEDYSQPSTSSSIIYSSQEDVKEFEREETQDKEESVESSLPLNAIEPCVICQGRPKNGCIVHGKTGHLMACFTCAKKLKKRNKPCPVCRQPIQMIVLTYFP
Mdm2 MdmX conf – confirmation of human Mdm2/MdmX interaction inhibitors; Mdm2-MdmX binding, luminescent assay; 55% of 10,000 active; inhibition, % at 8 µM; shares compounds with Mdm2-MdmX inh; in the data active means inhibition above about 40%
Full FLuc ctr – inhibits full-length luciferase, flagging false Mdm2/MdmX hits; shares compounds with Mdm2-MdmX inh; inhibition, % at 8 µM; SaOS-2 full-length luciferase counterscreen, luminescence; 77% of 6,200 active;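 active means mean inhibition at 8 µM reaching about 37%, which flags the compound as non-specific, limit read from the data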;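 further: p53-null SaOS-2 cells with luciferase driven by a doxycycline-inducible promoter; compound on cells about two nights before reading with doxycycline added after day one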
Numbers stand for hits.

Results for CN(C)CC/C=C1\c2ccc(F)cc2Sc2cc(F)c(Cl)cc21 ?
aSyn UTR inh: 103.4; SKKanGAS inh: inactive; T cruzi inh: inactive; CSC inhib: 82.7; Mdm2-MdmX inh: 54.8; Mdm2 MdmX conf: inactive

Results for O=C(Cn1c(=O)oc2cc(S(=O)(=O)N3CCCCC3)ccc21)N1CCc2ccccc21 ?
aSyn UTR inh: inactive; SKKanGAS inh: inactive; T cruzi inh: inactive; CSC inhib: inactive; Mdm2-MdmX inh: 58.6; Mdm2 MdmX conf: inactive

How did CC(=O)N1c2ccc(S(=O)(=O)N(C)c3cc(C)ccc3C)cc2CC1C (stereo not given) do in these assays?
aSyn UTR inh: inactive; SKKanGAS inh: inactive; T cruzi inh: inactive; CSC inhib: inactive; Mdm2-MdmX inh: inactive

What do the screens show for `CSCCC(NC(=O)c1cccc(C)c1)C(=O)NNC(=O)c1cccs1` (stereo not given)?
CSC inhib: inactive; Mdm2-MdmX inh: inactive

What do the screens show for `COc1ccc(Nc2cc(Nc3cc(OC)c(OC)c(OC)c3)ncn2)cc1`?
aSyn UTR inh: inactive; SKKanGAS inh: inactive; T cruzi inh: inactive; CSC inhib: inactive; Mdm2-MdmX inh: 65; Mdm2 MdmX conf: inactive

Results for NC(=O)CC(NC(=O)Cc1ccc(Br)cc1)c1ccc(N2CCC(Cc3ccccc3)CC2)c([N+](=O)[O-])c1 (stereo not given) ?
aSyn UTR inh: inactive; SKKanGAS inh: inactive; T cruzi inh: inactive; CSC inhib: inconclusive; Mdm2-MdmX inh: 71.1; Mdm2 MdmX conf: 54.6; Full FLuc ctr: 48.2

How did COc1ccc(CN2CCCC(N3CCN(c4ccc(OC)cc4)CC3)C2)cc1 (stereo not given) do in these assays?
aSyn UTR inh: inactive; SKKanGAS inh: inactive; T cruzi inh: inactive; CSC inhib: inactive; Mdm2-MdmX inh: inactive

Results for COc1ccc(-n2cc(-c3ccccc3)c3c(N4CCOCC4)ncnc32)cc1 ?
aSyn UTR inh: inactive; SKKanGAS inh: inactive; T cruzi inh: inactive; CSC inhib: 102.4; Mdm2-MdmX inh: 74.0; Mdm2 MdmX conf: 61.9; Full FLuc ctr: 79.9

What do the screens show for `O=C1c2cccc3c([N+](=O)[O-])ccc(c23)C(=O)N1CCc1ccccn1`?
aSyn UTR inh: inactive; SKKanGAS inh: inactive; T cruzi inh: inactive; CSC inhib: inactive; Mdm2-MdmX inh: 95.6; Mdm2 MdmX conf: inactive

How did O=C(N/N=C/c1cn(-c2ccccc2)nc1-c1ccccc1)c1ccco1 do in these assays?
aSyn UTR inh: inactive; SKKanGAS inh: inactive; T cruzi inh: inactive; CSC inhib: inactive; Mdm2-MdmX inh: inactive

Results for CCOC(=O)C1=C(Cc2ccc(F)cc2)C(=O)c2ccccc2C1=O ?
aSyn UTR inh: inactive; SKKanGAS inh: inactive; T cruzi inh: inactive; CSC inhib: inactive; Mdm2-MdmX inh: inactive

Results for Cc1cnc(C(=O)NNC(=O)c2ccc(Br)cc2)cn1 ?
aSyn UTR inh: inactive; SKKanGAS inh: inactive; T cruzi inh: inactive; CSC inhib: inactive; Mdm2-MdmX inh: 61; Mdm2 MdmX conf: inactive; Full FLuc ctr: 69

What do the screens show for `Cc1ccc(C)c(C2NC(=O)c3ccccc3N2)c1` (stereo not given)?
aSyn UTR inh: inactive; SKKanGAS inh: inactive; T cruzi inh: inactive; CSC inhib: inactive; Mdm2-MdmX inh: 50; Mdm2 MdmX conf: 53; Full FLuc ctr: 55

How did O=C1NCCC/C1=N/Nc1ccc(F)cc1 do in these assays?
aSyn UTR inh: inactive; SKKanGAS inh: inactive; T cruzi inh: inactive; CSC inhib: inactive; Mdm2-MdmX inh: inactive

What do the screens show for `COc1ccc(/C=N/NC(=O)c2ccc(NC(=O)c3cccc([N+](=O)[O-])c3)cc2)c(OC)c1`?
aSyn UTR inh: inactive; SKKanGAS inh: inactive; T cruzi inh: inactive; CSC inhib: inactive; Mdm2-MdmX inh: inactive

Results for Cc1cccc(NC(=O)CC2C(=O)NC3CCCCC3N2C(=O)c2ccccc2Cl)c1 (stereo not given) ?
aSyn UTR inh: inactive; SKKanGAS inh: inactive; T cruzi inh: inactive; CSC inhib: inactive; Mdm2-MdmX inh: inactive

What do the screens show for `CC(=NCc1ccco1)c1c(C)[nH]n(-c2nc3ccccc3s2)c1=O`?
aSyn UTR inh: inactive; SKKanGAS inh: inactive; T cruzi inh: inactive; CSC inhib: inactive; Mdm2-MdmX inh: inactive

What do the screens show for `Nc1cccc2c1C(=O)N(CC(=O)NC13CC4CC(CC(C4)C1)C3)C2=O`?
aSyn UTR inh: inactive; SKKanGAS inh: inactive; T cruzi inh: inactive; CSC inhib: inactive; Mdm2-MdmX inh: inactive

What do the screens show for `CN(C)CC/C=C1/c2ccc(F)cc2Sc2ccc(Cl)cc21`?
aSyn UTR inh: inactive; SKKanGAS inh: inactive; T cruzi inh: inactive; CSC inhib: inactive; Mdm2-MdmX inh: inactive

Results for CCOC(=O)c1ccc(NC(=O)CSc2ccc(-c3ccccn3)nn2)cc1 ?
aSyn UTR inh: inactive; SKKanGAS inh: inactive; T cruzi inh: inactive; CSC inhib: inactive; Mdm2-MdmX inh: 69.6; Mdm2 MdmX conf: 52.6; Full FLuc ctr: 58.9

What do the screens show for `C/C(CC(=O)Nc1cc(C)ccn1)=N\NC(=O)c1cccc(C)c1O`?
aSyn UTR inh: inactive; SKKanGAS inh: inactive; T cruzi inh: inconclusive; CSC inhib: inactive; Mdm2-MdmX inh: 65.8; Mdm2 MdmX conf: 45.8; Full FLuc ctr: 120.8

What do the screens show for `COc1cccc(COC(=O)c2nn(-c3ccccc3)nc2N)c1`?
aSyn UTR inh: inactive; SKKanGAS inh: inactive; T cruzi inh: inactive; CSC inhib: inactive; Mdm2-MdmX inh: inactive

How did Cc1cccc(/C=N/N2CCN(c3ccccc3)CC2)c1 do in these assays?
aSyn UTR inh: inactive; SKKanGAS inh: inactive; T cruzi inh: inactive; CSC inhib: inactive; Mdm2-MdmX inh: inactive

What do the screens show for `CCc1nnc(NC(=O)CSc2nc(-c3ccccc3)nc3ccccc23)s1`?
aSyn UTR inh: inactive; SKKanGAS inh: inactive; T cruzi inh: inactive; CSC inhib: inactive; Mdm2-MdmX inh: 78.4; Mdm2 MdmX conf: 50.2; Full FLuc ctr: 90.5

What do the screens show for `O=C(N/N=C/c1cccc(Cl)c1)c1c(O)c2c([nH]c1=O)CCCC2`?
aSyn UTR inh: inactive; SKKanGAS inh: inactive; T cruzi inh: inactive; CSC inhib: inactive; Mdm2-MdmX inh: 69; Mdm2 MdmX conf: inactive

What do the screens show for `Cc1ccc(-n2nnnc2-c2ccccc2Br)cc1`?
aSyn UTR inh: inactive; SKKanGAS inh: inactive; T cruzi inh: inactive; CSC inhib: inactive; Mdm2-MdmX inh: inactive

What do the screens show for `CCCn1nnc(NC(=S)NC(=O)/C=C/c2ccco2)n1`?
aSyn UTR inh: inactive; SKKanGAS inh: inactive; T cruzi inh: inactive; CSC inhib: inactive; Mdm2-MdmX inh: inactive

How did Cc1[nH]c2ccc(-c3nnc(SCC(=O)c4ccc(F)cc4)o3)cc2c1C do in these assays?
aSyn UTR inh: inactive; SKKanGAS inh: inactive; T cruzi inh: inactive; Mdm2-MdmX inh: inactive

How did CN(C)c1ccc(/C=C/c2cccc[n+]2[O-])cc1 do in these assays?
aSyn UTR inh: inactive; SKKanGAS inh: inactive; T cruzi inh: inactive; CSC inhib: inactive; Mdm2-MdmX inh: inactive

From PubChem
